We go through two compounds from article PMC3553987 (Nucleic Acids Research, 2012).

The target of assay [1] is T1, P-STAT1 (Homo sapiens, UniProt P42224).
T1 sequence (P42224 1-750): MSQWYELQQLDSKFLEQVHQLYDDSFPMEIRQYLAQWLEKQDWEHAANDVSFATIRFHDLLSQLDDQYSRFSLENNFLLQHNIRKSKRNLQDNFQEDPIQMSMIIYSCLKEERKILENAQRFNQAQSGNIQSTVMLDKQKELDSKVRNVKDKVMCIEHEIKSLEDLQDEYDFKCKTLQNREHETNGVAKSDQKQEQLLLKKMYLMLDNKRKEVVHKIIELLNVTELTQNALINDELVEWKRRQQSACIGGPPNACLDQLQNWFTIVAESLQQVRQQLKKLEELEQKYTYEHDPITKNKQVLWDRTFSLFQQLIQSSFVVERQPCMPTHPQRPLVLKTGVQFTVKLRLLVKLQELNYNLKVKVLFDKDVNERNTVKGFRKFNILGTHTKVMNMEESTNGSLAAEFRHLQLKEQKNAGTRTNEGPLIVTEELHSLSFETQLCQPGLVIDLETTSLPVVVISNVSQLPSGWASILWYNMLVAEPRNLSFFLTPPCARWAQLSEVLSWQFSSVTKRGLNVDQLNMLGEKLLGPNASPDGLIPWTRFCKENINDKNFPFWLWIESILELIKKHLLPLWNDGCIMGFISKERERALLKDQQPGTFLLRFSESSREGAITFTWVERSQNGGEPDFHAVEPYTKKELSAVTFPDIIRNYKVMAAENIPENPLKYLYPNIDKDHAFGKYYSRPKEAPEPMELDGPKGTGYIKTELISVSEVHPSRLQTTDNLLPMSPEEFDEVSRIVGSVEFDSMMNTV
Briefly: TIRF-PBM: inhibition of P-STAT1 equilibrium binding to DNA array. Conditions: 20 µM compound, 50 nM P-STAT1. Summed up: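 Phosphorylated STAT1 (50 nM), amine-labelled with DyLight dyes, with test compound (20 μM final, from 5 mM DMSO stock). Flowed >30 min at 25°C over dsDNA hydrogel microarray; TIRF read, 20 s exposures. Intensities from 5–10 replicate spots, binned as GAS palindrome with 3-nt spacer, half-GAS, or absent/misspaced GAS.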

Assay [2] deals with STAT3. The settings on record: STAT3, at this concentration (20 µM), in cells and in vivo; cited from earlier work.
Assay [3] deals with Myc/Max (Homo sapiens, UniProt P01106). Kind of assay: TIRF-PBM: inhibition of Myc/Max equilibrium binding to DNA array. The settings on record: 50 μM Mycro3, 10 nM Myc/Max. Summed up: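 DyLight-labelled Myc/Max (His-tagged c-Myc and Max expressed separately in E. coli, then denatured and renatured together) with test compound (5 mM DMSO stock, 50 μM final). Equilibrium intensity from 5–10 replicate spots; E-box consensus vs mutated/absent bins compared by two-tailed t-test with Welch's correction.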

In assay [4] the test system is Myc/Max. The settings on record: read-out: reported IC50; obtained with a cognate-binding site; cited from earlier work.

Myc/Max (Homo sapiens, UniProt P01106), sequence (P01106 whole entry): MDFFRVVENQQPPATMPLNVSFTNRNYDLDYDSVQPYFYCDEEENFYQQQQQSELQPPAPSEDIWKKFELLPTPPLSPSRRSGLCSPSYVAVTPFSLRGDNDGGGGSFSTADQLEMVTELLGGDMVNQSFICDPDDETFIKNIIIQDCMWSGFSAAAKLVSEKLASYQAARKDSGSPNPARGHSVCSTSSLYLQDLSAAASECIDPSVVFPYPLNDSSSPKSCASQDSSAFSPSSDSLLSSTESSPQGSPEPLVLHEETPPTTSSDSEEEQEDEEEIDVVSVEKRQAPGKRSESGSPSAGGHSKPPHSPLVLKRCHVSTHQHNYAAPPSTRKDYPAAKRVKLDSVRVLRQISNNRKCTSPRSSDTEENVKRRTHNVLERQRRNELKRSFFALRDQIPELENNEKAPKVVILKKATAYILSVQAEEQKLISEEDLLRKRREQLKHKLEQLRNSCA

Take `CC(=O)c1cccc2c1C(=O)c1cccc(O)c1C2=O` [LLL3]: in assay [1], the “adjusted binding intensity at 'Half Sites'” value came to 59.4 ± 15.5%; the “adjusted binding intensity at 'Poor Affinity' sites” value is given as 42.4 ± 13.1%; the “average adjusted binding intensity at 'High Affinity' sites, % of the no-inhibitor control” value is reported as 12.6 ± 4.9%; the “fold reduction in binding at 'High Affinity' sites” value is around 8 fold. Besides, the “DNA binding, % of normal activity” value in assay [2] is around 40%.
What is called IC50 is the concentration at which inhibition is half-maximal. As for `CCOC(=O)c1cnn(-c2ccccc2)c1NC(=O)c1cc2nc(-c3ccco3)cc(C(F)(F)Cl)n2n1` [Mycro3], in assay [3], the “Myc/Max binding intensity at 'high affinity' sites, % signal” value is given as 68.5 ± 10.6% and the “Myc/Max binding signal at weaker affinity sites” value was determined as 66.2 ± 23.7%. Besides, in assay [4], the IC50 is 40 ± 13 µM.
